Measurements from publication PMC3855444 (Bioorganic & medicinal chemistry, 2013).

System: hepatitis C virus (JFH-1)
Format: cell-based
Conditions: Huh7.5.1 cells infected with JFH-1 (MOI 0.05), HCV core protein at 72 h
In short: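 Huh7.5.1 cells (150,000 per well) were plated and infected with JFH-1 the next day at 0.05 focus forming units per cell. After 5 h the inoculum was replaced with fresh medium containing test compound at three concentrations chosen from the 72 h ATP-based cytotoxicity data. Lysates were harvested 72 h later, loaded at equal total protein, and probed for HCV core by Western blot.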

**Q.** Which “anti-HCV activity upon methylation relative to the corresponding parent compound” value does the source give for `COc1cc(O)c2c(c1)O[C@H](c1cc(O)c3c(c1)[C@@H](CO)[C@H](c1ccc(O)c(OC)c1)O3)[C@@H](O)C2=O` [compound 10, 7-O-Methylsilychristin] here?
**A.** Its value is “improved anti-HCV activity”.

**Q.** With `COc1cc(O)c2c(c1)O[C@H](c1ccc(O)c3c1[C@@H](CO)[C@H](c1ccc(O)c(OC)c1)O3)[C@@H](O)C2=O` [compound 12, 7-O-Methylisosilychristin] as the molecule, how does the “anti-HCV activity upon methylation relative to the corresponding parent compound” value read?
**A.** The value was “improved anti-HCV activity”.

**Q.** How did the “anti-HCV activity upon methylation relative to the corresponding parent compound” value turn out when `COc1cc(O)c2c(c1)O[C@H](c1ccc3c(c1)O[C@@H](c1ccc(O)c(OC)c1)[C@H](CO)O3)[C@@H](O)C2=O` [compound 4, 7-O-Methylsilybin B] was run?
**A.** The value was “reduced”.

**Q.** How did the “anti-HCV activity upon methylation relative to the corresponding parent compound” value turn out when `COc1cc(O)c2c(c1)O[C@H](c1ccc3c(c1)O[C@H](c1ccc(O)c(OC)c1)[C@@H](CO)O3)[C@@H](O)C2=O` [compound 2, 7-O-Methylsilybin A] was run?
**A.** Its value is “retained”.

**Q.** `COc1cc(O)c2c(c1)O[C@H](c1ccc3c(c1)O[C@H](CO)[C@@H](c1ccc(O)c(OC)c1)O3)[C@@H](O)C2=O` [compound 6, 7-O-Methylisosilybin A] was tested. Which “anti-HCV activity upon methylation relative to the corresponding parent compound” value did it give?
**A.** The value was “reduced”.

**Q.** `COc1cc(O)c2c(c1)O[C@H](c1ccc3c(c1)O[C@@H](CO)[C@H](c1ccc(O)c(OC)c1)O3)[C@@H](O)C2=O` [compound 8, 7-O-Methylisosilybin B] was tested. Which “anti-HCV activity upon methylation relative to the corresponding parent compound” value did it give?
**A.** The value was “slight enhancement”.

System: UDP-glucuronosyltransferase (UGT)
Format: in vitro ADME, human
Conditions: 100 μM, HLM

**Q.** For `COc1cc(O)c2c(c1)O[C@H](c1ccc(O)c3c1[C@@H](CO)[C@H](c1ccc(O)c(OC)c1)O3)[C@@H](O)C2=O` [compound 12, 7-O-Methylisosilychristin], which “inhibition of UGT activity, parent versus methylated analogue, in words” value is on record?
**A.** Its value is “more potent than isosilychristin (11)”.
